# Test results from ChEMBL document CHEMBL1687798, “In vitro mitochondrial toxicity of metacavir, a new nucleoside reverse transcriptase inhibitor for treatment of hepatitis B virus” (Antimicrob Agents Chemother, 2010).
# What was measured:
# Type in all cases: cell-based
# HepG2 [1] = experiment: Cytotoxicity against human HepG2 cells assessed as disrupted mitochondrial cristae at 10 uM after 15 days by electron microscopy relative to control; settings: hepg2, 360 h
# Procedure, shortened: (§1)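 HepG2 cells exposed 15 days, then fixed in 2.5% glutaraldehyde 1 h, postfixed in 1% osmium tetroxide 1 h, dehydrated through graded ethanol and propylene oxide, Epon-embedded, sectioned, and stained with uranyl acetate and lead citrate. Examined by transmission EM; >10 fields per treatment at low or high magnification; three independent experiments. DMSO 0.1% vehicle control.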
# HepG2 [2] = experiment: Cytotoxicity against human HepG2 cells assessed as inhibition of mitochondrial respiratory chain complex III activity at 10 uM after 15 days relative to control; settings: hepg2, 360 h
# HepG2 [3] = experiment: Cytotoxicity against human HepG2 cells assessed as reduction in mitochondrial DNA content at 10 uM after 15 days by RT-PCR method relative to control; set-up: scale not given: the % may be the effect or the level left; settings: hepg2, 360 h
# Procedure, shortened: (§2)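 Total DNA extracted from HepG2 cells after 15-day exposure. Cells reseeded every 5 days; compounds added from 1,000× DMSO stocks, final DMSO 0.1%. Cytochrome b and actin copies measured by TaqMan real-time PCR against plasmid standard curves, 45 cycles. mtDNA/nDNA ratio expressed as percent of DMSO control; three independent experiments.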
# HepG2 [4] = experiment: Cytotoxicity against human HepG2 cells assessed as reduction in viable cells at 10 uM after 15 days by trypan blue dye exclusion assay relative to control; settings: hepg2, 360 h
# Procedure, shortened: (§3)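 HepG2 cells seeded at 5 × 10⁵/ml in MEM with 10% FBS and 1 mM pyruvate. Exposed for 6, 9 and 15 days, with medium and drug renewed every 3 days. Viable cells counted by trypan blue exclusion on a hemocytometer and expressed as percent of 0.1% DMSO control; three independent experiments.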
# HepG2 [5] = experiment: Cytotoxicity against human HepG2 cells assessed as increase in extracellular lactate secretion at 10 uM after 15 days relative to control; settings: hepg2, 360 h
# Procedure, shortened: (§4)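 Extracellular lactate in HepG2 culture medium measured with a lactic acid kit after 15 days of exposure. Medium and drug renewed every 3 days. Expressed as mg lactic acid per 10⁶ cells, then as percent of 0.1% DMSO vehicle control. n = 3.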
# HepG2 [6] = experiment: Cytotoxicity against human HepG2 cells assessed as inhibition of mitochondrial respiratory chain complex I activity at 10 uM after 15 days relative to control; settings: hepg2, 360 h
# HepG2 [7] = experiment: Cytotoxicity against human HepG2 cells assessed as inhibition of mitochondrial respiratory chain complex IV activity at 10 uM after 15 days relative to control; settings: hepg2, 360 h
# HepG2 [8] = experiment: Cytotoxicity against human HepG2 cells assessed as mitochondrial swelling at 10 uM after 15 days by electron microscopy relative to control; settings: hepg2, 360 h; procedure, shortened: as §1
# HepG2 [9] = experiment: Cytotoxicity against human HepG2 cells assessed as inhibition of mitochondrial respiratory chain complex II activity at 10 uM after 15 days relative to control; settings: hepg2, 360 h
# HepG2 [10] = experiment: Cytotoxicity against human HepG2 cells assessed as inhibition of mitochondrial respiratory chain complex III activity at 50 uM after 15 days relative to control; settings: hepg2, 360 h
# HepG2 [11] = experiment: Cytotoxicity against human HepG2 cells assessed as inhibition of mitochondrial respiratory chain complex IV activity at 50 uM after 15 days relative to control; settings: hepg2, 360 h
# HepG2 [12] = experiment: Cytotoxicity against human HepG2 cells assessed as slight increase in mitochondrial size at 50 uM after 15 days by electron microscopy relative to control; settings: hepg2, 360 h; procedure, shortened: as §1
# HepG2 [13] = experiment: Cytotoxicity against human HepG2 cells assessed as inhibition of mitochondrial respiratory chain complex I activity at 50 uM after 15 days relative to control; settings: hepg2, 360 h
# HepG2 [14] = experiment: Cytotoxicity against human HepG2 cells assessed as increase in extracellular lactate secretion at 50 uM after 15 days relative to control; settings: hepg2, 360 h; procedure, shortened: as §4
# HepG2 [15] = experiment: Cytotoxicity against human HepG2 cells assessed as inhibition of mitochondrial respiratory chain complex II activity at 50 uM after 15 days relative to control; settings: hepg2, 360 h
# HepG2 [16] = experiment: Cytotoxicity against human HepG2 cells assessed as reduction in viable cells at 50 uM after 6 days by trypan blue dye exclusion assay relative to control; settings: hepg2, 144 h; procedure, shortened: as §3
# HepG2 [17] = experiment: Cytotoxicity against human HepG2 cells assessed as reduction in viable cells at 50 uM after 15 days by trypan blue dye exclusion assay relative to control; settings: hepg2, 360 h; procedure, shortened: as §3
# HepG2 [18] = experiment: Cytotoxicity against human HepG2 cells assessed as reduction in mitochondrial DNA content at 50 uM after 15 days by RT-PCR method relative to control; set-up: scale not given: the % may be the effect or the level left; settings: hepg2, 360 h; procedure, shortened: as §2
# HepG2 [19] = experiment: Cytotoxicity against human HepG2 cells assessed as inhibition of mitochondrial respiratory chain complex II activity after 15 days relative to control; settings: hepg2, 360 h
# HepG2 [20] = experiment: Cytotoxicity against human HepG2 cells assessed as lipid droplet formation at 250 uM after 15 days by electron microscopy relative to control; settings: hepg2, 360 h; procedure, shortened: as §1
# HepG2 [21] = experiment: Cytotoxicity against human HepG2 cells assessed as increase in extracellular lactate secretion at 10 to 250 uM after 15 days relative to control; settings: hepg2, 360 h; procedure, shortened: as §4
# HepG2 [22] = experiment: Cytotoxicity against human HepG2 cells assessed as inhibition of mitochondrial respiratory chain complex III activity at 250 uM after 15 days relative to control; settings: hepg2, 360 h
# HepG2 [23] = experiment: Cytotoxicity against human HepG2 cells assessed as reduction in viable cells upto 250 uM after 15 days by trypan blue dye exclusion assay relative to control; settings: hepg2, 360 h; procedure, shortened: as §3
# HepG2 [24] = experiment: Cytotoxicity against human HepG2 cells assessed as inhibition of mitochondrial respiratory chain complex I activity at 250 uM after 15 days relative to control; settings: hepg2, 360 h
# HepG2 [25] = experiment: Cytotoxicity against human HepG2 cells assessed as inhibition of mitochondrial respiratory chain complex I activity after 15 days relative to control; settings: hepg2, 360 h
# HepG2 [26] = experiment: Cytotoxicity against human HepG2 cells assessed as inhibition of mitochondrial respiratory chain complex IV activity after 15 days relative to control; settings: hepg2, 360 h
# HepG2 [27] = experiment: Cytotoxicity against human HepG2 cells assessed as inhibition of mitochondrial respiratory chain complex III activity after 15 days relative to control; settings: hepg2, 360 h
# HepG2 [28] = experiment: Cytotoxicity against human HepG2 cells assessed as inhibition of mitochondrial respiratory chain complex II activity at 250 uM after 15 days relative to control; settings: hepg2, 360 h
# HepG2 [29] = experiment: Cytotoxicity against human HepG2 cells assessed as reduction in mitochondrial DNA content at 250 uM after 15 days by RT-PCR method relative to control; set-up: scale not given: the % may be the effect or the level left; settings: hepg2, 360 h; procedure, shortened: as §2
# HepG2 [30] = experiment: Cytotoxicity against human HepG2 cells assessed as mitochondrial swelling at 250 uM after 15 days by electron microscopy relative to control; settings: hepg2, 360 h; procedure, shortened: as §1
# HepG2 [31] = experiment: Cytotoxicity against human HepG2 cells assessed as inhibition of mitochondrial respiratory chain complex IV activity at 250 uM after 15 days relative to control; settings: hepg2, 360 h
structure (smiles),measurement,setting,value
Nc1ccn([C@H]2CC[C@@H](CO)O2)c(=O)n1 [ZALCITABINE],Activity,HepG2 [1],Toxic
same,Activity,HepG2 [2],Toxic
same,Activity,HepG2 [3],3%
same,Activity,HepG2 [4],< 30%
same,Activity,HepG2 [5],170%
same,Activity,HepG2 [6],Toxic
same,Activity,HepG2 [7],Toxic
same,Activity,HepG2 [8],Toxic
same,Activity,HepG2 [9],Toxic
Cc1cn([C@H]2C[C@H](N=[N+]=[N-])[C@@H](CO)O2)c(=O)[nH]c1=O [ZIDOVUDINE],Activity,HepG2 [10],Toxic
same,Activity,HepG2 [11],Toxic
same,Activity,HepG2 [12],Toxic
same,Activity,HepG2 [13],Toxic
same,Activity,HepG2 [14],300%
same,Activity,HepG2 [15],Toxic
same,Activity,HepG2 [16],Toxic
same,Activity,HepG2 [17],60%
same,Activity,HepG2 [18],Non-toxic
COc1nc(N)nc2c1ncn2[C@H]1CC[C@@H](CO)O1 [METACAVIR],Activity,HepG2 [10],Toxic
same,Activity,HepG2 [19],Dose-dependent effect
same,Activity,HepG2 [11],Toxic
same,Activity,HepG2 [2],Non-toxic
same,Activity,HepG2 [3],Non-toxic
same,Activity,HepG2 [20],Toxic
same,Activity,HepG2 [21],Non-toxic
same,Activity,HepG2 [13],Toxic
same,Activity,HepG2 [22],Toxic
same,Activity,HepG2 [15],Non-toxic
same,Activity,HepG2 [23],Non-toxic
same,Activity,HepG2 [6],Non-toxic
same,Activity,HepG2 [24],Toxic
same,Activity,HepG2 [7],Non-toxic
same,Activity,HepG2 [25],Dose-dependent effect
same,Activity,HepG2 [26],Dose-dependent effect
same,Activity,HepG2 [27],Dose-dependent effect
same,Activity,HepG2 [28],Toxic
same,Activity,HepG2 [29],60%
same,Activity,HepG2 [30],Toxic
same,Activity,HepG2 [18],80%
same,Activity,HepG2 [31],Toxic
same,Activity,HepG2 [9],Non-toxic
